Measured values published in ChEMBL document CHEMBL4152204, “Discovery of N-hydroxy-3-alkoxybenzamides as direct acid sphingomyelinase inhibitors using a ligand-based pharmacophore model” (Eur J Med Chem, 2018).
pIC50: −log10 of the molar value. The source made the active and inactive calls. No cut-off for these calls is given here.

Legend:
[1] = biological target: T1, Sphingomyelin phosphodiesterase (Homo sapiens, UniProt P17405); test: Inhibition of acid sphingomyelinase in human HuH7 cell lysate using NBD-sphingomyelin as substrate after 30 mins by TLC based fluorescence assay
T1 sequence (P17405 whole entry): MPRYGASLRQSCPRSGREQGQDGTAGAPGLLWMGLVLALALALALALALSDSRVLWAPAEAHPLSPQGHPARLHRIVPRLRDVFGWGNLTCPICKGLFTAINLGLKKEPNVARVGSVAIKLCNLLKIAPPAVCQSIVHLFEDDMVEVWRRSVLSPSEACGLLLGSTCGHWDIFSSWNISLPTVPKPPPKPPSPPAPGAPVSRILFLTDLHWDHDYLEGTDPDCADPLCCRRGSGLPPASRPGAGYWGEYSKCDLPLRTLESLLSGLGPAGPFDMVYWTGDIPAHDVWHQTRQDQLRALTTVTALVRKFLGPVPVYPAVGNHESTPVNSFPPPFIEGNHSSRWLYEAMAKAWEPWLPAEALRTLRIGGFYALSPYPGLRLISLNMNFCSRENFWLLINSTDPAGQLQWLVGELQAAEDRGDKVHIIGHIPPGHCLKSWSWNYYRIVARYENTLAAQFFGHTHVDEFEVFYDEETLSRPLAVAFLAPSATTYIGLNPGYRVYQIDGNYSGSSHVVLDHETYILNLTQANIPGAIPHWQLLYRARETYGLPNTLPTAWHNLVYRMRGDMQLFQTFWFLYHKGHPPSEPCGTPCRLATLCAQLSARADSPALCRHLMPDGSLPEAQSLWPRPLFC

[2] = biological target: T2, Sphingomyelin phosphodiesterase (Bos taurus, UniProt Q0VD19); test: Inhibition of bovine brain-derived acidic sphingomyelinase
T2 sequence (Q0VD19 whole entry): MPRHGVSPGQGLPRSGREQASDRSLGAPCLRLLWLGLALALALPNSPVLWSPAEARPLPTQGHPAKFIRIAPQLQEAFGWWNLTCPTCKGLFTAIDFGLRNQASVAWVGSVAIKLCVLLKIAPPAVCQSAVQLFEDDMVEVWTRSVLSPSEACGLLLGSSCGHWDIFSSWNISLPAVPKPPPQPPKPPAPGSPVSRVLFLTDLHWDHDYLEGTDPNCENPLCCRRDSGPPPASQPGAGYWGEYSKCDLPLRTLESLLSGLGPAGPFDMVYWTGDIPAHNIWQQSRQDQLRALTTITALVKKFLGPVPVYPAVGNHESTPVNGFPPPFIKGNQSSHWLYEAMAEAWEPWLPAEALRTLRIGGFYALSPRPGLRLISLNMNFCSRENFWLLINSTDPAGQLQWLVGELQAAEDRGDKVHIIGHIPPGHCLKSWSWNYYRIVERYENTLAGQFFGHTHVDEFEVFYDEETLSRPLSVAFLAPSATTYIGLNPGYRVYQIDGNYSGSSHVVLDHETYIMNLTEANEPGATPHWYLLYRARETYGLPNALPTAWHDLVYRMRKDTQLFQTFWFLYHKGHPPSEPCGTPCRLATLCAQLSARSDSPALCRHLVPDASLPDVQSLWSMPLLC

[3] = biological target: T3, Sphingomyelin phosphodiesterase 2 (Homo sapiens) (UniProt O60906); test: Inhibition of neutral sphingomyelinase (unknown origin) assessed as reduction in NBD-ceramide release at 100 uM by TLC based fluorescence assay
T3 sequence (whole entry): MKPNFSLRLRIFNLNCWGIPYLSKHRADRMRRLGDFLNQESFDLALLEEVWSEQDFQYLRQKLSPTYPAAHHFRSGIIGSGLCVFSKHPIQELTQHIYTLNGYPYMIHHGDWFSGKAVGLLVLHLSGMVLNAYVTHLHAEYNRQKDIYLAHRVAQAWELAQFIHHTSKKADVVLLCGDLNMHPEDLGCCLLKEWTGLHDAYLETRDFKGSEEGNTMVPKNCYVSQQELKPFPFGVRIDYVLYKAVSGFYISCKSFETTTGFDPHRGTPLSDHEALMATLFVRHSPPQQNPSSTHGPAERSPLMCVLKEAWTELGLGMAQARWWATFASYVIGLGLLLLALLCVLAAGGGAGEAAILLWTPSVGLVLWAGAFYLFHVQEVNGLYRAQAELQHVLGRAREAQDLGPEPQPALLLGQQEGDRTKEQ

NIH3T3 = test: Cytoprotective activity against UV-induced apoptosis in mouse NIH/3T3 cells assessed as necrotic cells preincubated for 20 hrs followed by UV irradiation for 5 mins and measured after 24 hrs by flow cytometric analysis; format: functional, cell-based
How it was run: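 NIH3T3 cells grown in DMEM plus 10% FBS at 37 °C and 5% CO₂, seeded in 6-well plates and left overnight. Inhibitor (0–60 µM, DMSO solvent) added for 20 h. Medium replaced, then UV at peak 315 nm, 0.29 mW/cm² for 5 min. Cells kept with inhibitor 24 h more before flow cytometry by quadrant regions. Untreated, unirradiated cells served as control. Three independent experiments.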

Structure (SMILES) | pIC50 [1] | further results
O=c1cc(-c2ccc3c(c2)OCCCO3)oc2c1ccc1ccccc12 | 4.62 | –
O=P(O)(O)O[C@H]1[C@H](O)[C@@H](OP(=O)(O)O)[C@H](O)[C@@H](OP(=O)(O)O)[C@H]1O | 4.57 | –
COc1c(O)cc2oc3cc(O)c(CC=C(C)C)c(O)c3c(=O)c2c1CC=C(C)C [MANGOSTIN] | 4.61 | pIC50 [2]: 4.85
COc1cc(/C=C2/SC(=S)N(Nc3ncc(C(F)(F)F)cc3Cl)C2=O)cc(OC)c1OC | 4.55 | –
CCCCCCCCCCOc1cc(C(=O)NCCO)ccc1OC | 4.15 | –
CCCCCCCCCCOc1cc(C(=O)NCC(C)O)ccc1OC (stereo not drawn) | 4.07 | –
O=C(NO)c1cccc(OCc2ccccc2)c1 | 4.22 | –
CCCCCCCC1Cc2cc(O)c(C(=O)O)c(O)c2C(C)O1 (stereo not drawn) | 4.16 | –
N#Cc1ccc(COc2cccc(C(=O)NO)c2)cc1 | 4.28 | –
CC(C)N1C(=N)/C(=C\c2nc(=O)c3ccccc3[nH]2)c2ccccc21 | 4.50 | –
O=C(c1cc(-c2ccccc2)n(-c2ccc(Cl)cc2Cl)n1)N1CCOCC1 | 4.55 | –
COc1ccc(COc2cccc(C(=O)NO)c2)cc1 | 4.37 | –
CCCCc1oc2ccccc2c1C(=O)c1cc(I)c(OCCN(CC)CC)cc1I | 4.40 | –
CN(C)CCC=C1c2ccccc2CCc2ccccc21 | – | Activity (NIH3T3): Dose-dependent effect
CCCCCCCCOC(=O)c1c(CSC(=N)N)n(C)c2cc(Br)c(OC(C)=O)cc12 | 4.50 | –
CC1=C(C(=O)Nc2ccccc2)C(c2ccc(Cl)cc2)n2c(s/c(=C/c3cccc(OCC(=O)O)c3)c2=O)=N1 (stereo not drawn) | 4.60 | –

Further lines, with some results ahead:

pIC50 [1] | Structure (SMILES) | further results
4.71 | O=C(NO)c1cccc(OCc2ccc(Br)cc2)c1 | –
5.11 | COc1ccc(C(=O)NO)cc1OCc1ccc(Br)cc1 | –
4.70 | Cc1cc2[nH]c(=O)c(=O)[nH]c2cc1S(=O)(=O)N1CCN(c2cccc(Cl)c2)CC1 | –
4.76 | CCCCCCCCOc1cccc(C(=O)NO)c1 | –
5.29 to 5.31 | CCNC(=O)/C=C/Cc1c(O)c(OC)cc2oc3cc(OC)cc(O)c3c(=O)c12 | –
4.70 | Cc1cc2[nH]c(=O)c(=O)[nH]c2cc1S(=O)(=O)N1CCN(c2cccc(C(F)(F)F)c2)CC1 | –
4.76 | CCCCCCCCCCOc1cc(C(=O)NO)ccc1O | –
5.85 | CCCCCCCCCCOc1cccc(C(=O)NO)c1 | inhibition [3]: inactive
4.98 | COc1ccc(C(=O)NO)cc1OCc1ccccc1 | –
4.73 | CCCCCCCCCCCCOc1cc(C(=O)NO)ccc1OC | –
4.72 | COc1c(O)cc2oc3cc(O)c(CC=C(C)C)c(O)c3c(=O)c2c1C/C=C(\C)CCC=C(C)C [COWANIN] | –
4.65 | Cc1c(C(=O)Nc2cccc(C(F)(F)F)c2)oc2ccc(S(=O)(=O)N3CCOCC3)cc12 | –
5.29 to 5.31 | CCN(CC)C(=O)/C=C/Cc1c(O)c(OC)cc2oc3cc(OC)cc(O)c3c(=O)c12 | –
6.36 | CCCCCCCCCCCCS(=O)(=O)O[C@H]1OC(O)[C@H](OP(=O)(O)O)[C@@H](O)[C@@H]1OP(=O)(O)O (stereo partly drawn) | –
6.46 | CCCCCCCC(OP(=O)(O)O)OP(=O)(O)O | –
6.52 | CCCCCCCCCC(OP(=O)(O)O)OP(=O)(O)O | –
5.46 | CCOc1ccc2oc(-c3cc(Br)cc4c3OCOC4)c(N)c(=O)c2c1 | –
4.79 | CCCCCCCCOc1cc(C(=O)NO)ccc1OC | –
5.63 | CCCCCCCCS(=O)(=O)OC[C@H]1OC(O)[C@H](OP(=O)(O)O)[C@@H](O)[C@@H]1OP(=O)(O)O (stereo partly drawn) | –
4.85 | COc1ccc(/C=N/NC(=O)c2[nH]c3ccc(Cl)cc3c2-c2ccccc2)c(C(=O)O)c1OC | –
